From ChEMBL document CHEMBL2346559, “Optimization of benzoxazole-based inhibitors of Cryptosporidium parvum inosine 5'-monophosphate dehydrogenase” (J Med Chem, 2013)

Tests used:
[1] = molecular target: T1, Inosine-5'-monophosphate dehydrogenase (Cryptosporidium parvum, UniProt Q8T6T2); experiment: Inhibition of Cryptosporidium parvum N-terminal His6-tagged IMPDH-mediated NADH production expressed in Escherichia coli BL21(DE3) preincubated for 5 mins prior to substrate addition by fluorescence assay
T1 sequence (Q8T6T2 whole entry): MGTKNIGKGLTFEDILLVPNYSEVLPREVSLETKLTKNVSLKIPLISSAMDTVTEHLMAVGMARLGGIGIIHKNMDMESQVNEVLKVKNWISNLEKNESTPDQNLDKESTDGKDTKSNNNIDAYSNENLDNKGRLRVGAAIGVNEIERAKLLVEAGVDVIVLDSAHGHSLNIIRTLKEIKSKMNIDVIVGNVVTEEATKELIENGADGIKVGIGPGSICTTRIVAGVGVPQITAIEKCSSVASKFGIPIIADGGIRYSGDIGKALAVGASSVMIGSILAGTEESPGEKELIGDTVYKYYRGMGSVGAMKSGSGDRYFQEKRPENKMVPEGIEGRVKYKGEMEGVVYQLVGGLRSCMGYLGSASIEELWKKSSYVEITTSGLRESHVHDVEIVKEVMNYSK

[2] = molecular target: Inosine-5'-monophosphate dehydrogenase 2 (Homo sapiens, UniProt P12268); experiment: Inhibition of human IMPDH2
[3] = molecular target: T1, Inosine-5'-monophosphate dehydrogenase; experiment: Inhibition of Cryptosporidium parvum N-terminal His6-tagged IMPDH-mediated NADH production expressed in Escherichia coli BL21(DE3) preincubated for 5 mins prior to substrate addition by fluorescence assay in presence of BSA
Summary of the method: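 Same CpIMPDH fluorescence assay (10 nM enzyme, 300 μM NAD, 150 μM IMP, pH 8.0 Tris buffer, 25 °C, 5 min inhibitor preincubation), run with 0.05% fatty-acid-free BSA added to gauge nonspecific protein binding. Quadruplicate points; IC50 averaged over three determinations.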

Toxoplasma gondii [4] = experiment: Antiparasitic activity against transgenic Toxoplasma gondii expressing Cryptosporidium parvum IMPDH; type: functional, organism-based
Summary of the method: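 Engineered T. gondii strain that depends on CpIMPDH for guanine nucleotide synthesis, run alongside the wild-type RH strain, whose native eukaryotic IMPDH also gauges host-cell cytotoxicity. Antiparasitic EC50 is the average of three independent determinations unless otherwise stated, with some values from two determinations.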

Toxoplasma gondii [5] = experiment: Selectivity ratio of EC50 for wild-type Toxoplasma gondii to EC50 for Toxoplasma gondii expressing Cryptosporidium parvum IMPDH; type: functional
Toxoplasma gondii [6] = experiment: Antiparasitic activity against wild-type Toxoplasma gondii expressing eukaryotic IMPDH; type: functional, organism-based
Liver [7] = experiment: Half life in mouse liver microsomes by LC/MS/MS analysis; type: ADME, Microsome
Summary of the method: (§1)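 Incubation with mouse liver microsomes at 37 °C, with and without NADPH. Percent of compound remaining measured at several time points; half-life from a fit to first-order decay.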

Liver [8] = experiment: Half life in mouse liver microsomes by LC/MS/MS analysis in presence of NADPH; type: ADME, Microsome; summary of the method: as §1
[9] = Cytotoxicity against CHO cells after 3 days by Alamar blue assay; type: cell-based, Cricetulus griseus; details: chinese hamster, read-out: LD50
Summary of the method: (§2)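 Tested in parallel against HeLa, HEK293, COS and CHO cells. Viability was read as metabolic activity by alamarBlue and expressed as LD50.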

[10] = Cytotoxicity against African green monkey COS cells after 3 days by Alamar blue assay; type: cell-based; details: chlorocebus aethiops, read-out: LD50; summary of the method: as §2
[11] = Cytotoxicity against human HEK293 cells after 3 days by Alamar blue assay; type: cell-based; details: read-out: LD50; summary of the method: as §2
[12] = Cytotoxicity against human HeLa cells after 3 days by Alamar blue assay; type: cell-based; details: read-out: LD50; summary of the method: as §2

CC(Oc1cccc2ccccc12)C(=O)Nc1ccc2oc(-c3ncccn3)nc2c1 (stereo not given)
IC50 [1]: > 5000 nM
IC50 [2]: > 5000 nM

CC(C)(Oc1ccc(Cl)cc1)C(=O)Nc1ccc2oc(-c3ccncc3)nc2c1
IC50 [1]: > 5000 nM
IC50 [2]: > 5000 nM

C[C@H](Oc1cccc(Cl)c1Cl)C(=O)Nc1ccc2nc(-c3cncs3)oc2c1
IC50 [1]: 7 nM
IC50 [3]: 60 nM
IC50 [2]: > 5000 nM

C[C@H](Oc1cccc2ccccc12)C(=O)Nc1ccc2oc(-c3ccc[nH]3)nc2c1
IC50 [1]: 26 nM
EC50 (Toxoplasma gondii [4]): 1000 nM
Ratio EC50 (Toxoplasma gondii [5]): 1.7
EC50 (Toxoplasma gondii [6]): 1700 nM
IC50 [3]: 50 nM
IC50 [2]: > 5000 nM

C[C@H](Oc1cccc(C(F)(F)F)c1Cl)C(=O)Nc1ccc2oc(-c3ccncc3)nc2c1
IC50 [1]: 9 nM
EC50 (Toxoplasma gondii [4]): 800 nM
IC50 [3]: 52 nM
IC50 [2]: > 5000 nM

C[C@H](C(=O)Nc1ccc2oc(-c3ccncc3)nc2c1)c1ccccc1
IC50 [1]: > 5000 nM
IC50 [2]: > 5000 nM

CC(Oc1ccc(Cl)cc1Cl)C(=O)Nc1ccc2oc(-c3ccccn3)nc2c1 (stereo not given)
IC50 [1]: 210 nM
IC50 [3]: 800 nM
IC50 [2]: > 5000 nM

CC(Nc1cccc(Cl)c1Cl)C(=O)Nc1ccc2oc(-c3ccncc3)nc2c1 (racemic)
IC50 [1]: 2 nM
EC50 (Toxoplasma gondii [4]): 20 nM
IC50 [2]: > 5000 nM

COc1cccc(O[C@@H](C)C(=O)Nc2ccc3oc(-c4ccncc4)nc3c2)c1OC
IC50 [1]: 50 nM
EC50 (Toxoplasma gondii [4]): 700 nM
Ratio EC50 (Toxoplasma gondii [5]): 30
EC50 (Toxoplasma gondii [6]): 21000 nM
IC50 [3]: 60 nM
IC50 [2]: > 5000 nM

CC(C)C(Oc1cccc2ccccc12)C(=O)Nc1ccc2oc(-c3ccncc3)nc2c1 (stereo not given)
IC50 [1]: 24 nM
IC50 [3]: 57 nM
IC50 [2]: > 5000 nM

CC(Oc1ccc(Cl)cc1Cl)C(=O)Nc1ccc2oc(-c3ccccc3)nc2c1 (stereo not given)
IC50 [1]: > 5000 nM
IC50 [2]: > 5000 nM

C[C@@H](C(=O)Nc1ccc2oc(-c3ccncc3)nc2c1)c1cccc(Cl)c1Cl
IC50 [1]: 60 nM
t1/2 (Liver [7]): 130 min
t1/2 (Liver [8]): 25 min
IC50 [2]: > 5000 nM

C[C@H](Oc1cccc(Cl)c1Cl)C(=O)Nc1ccc2oc(-c3nccs3)nc2c1
IC50 [1]: 17 nM
EC50 (Toxoplasma gondii [4]): 300 nM
Ratio EC50 (Toxoplasma gondii [5]): 7
EC50 (Toxoplasma gondii [6]): 2200 nM
IC50 [3]: 30 nM
IC50 [2]: > 5000 nM

CC(Oc1ccc(Cl)cc1)C(=O)Nc1ccc2oc(-c3ccncc3)nc2c1 (stereo not given)
IC50 [1]: 105 nM
IC50 [3]: 118 nM
IC50 [2]: > 5000 nM

CC(Oc1cccc2ccccc12)C(=O)Nc1ccc2oc(-c3ccncc3)nc2c1 (stereo not given)
IC50 [1]: 9 nM
EC50 (Toxoplasma gondii [4]): 200 nM
Ratio EC50 (Toxoplasma gondii [5]): 34
EC50 (Toxoplasma gondii [6]): 2400 nM
IC50 [3]: 14 nM
IC50 [2]: > 5000 nM

C[C@H](Oc1cccc(Cl)c1Cl)C(=O)Nc1ccc2oc(-c3cncs3)nc2c1
IC50 [1]: 1.4 nM
EC50 (Toxoplasma gondii [4]): 200 nM
Ratio EC50 (Toxoplasma gondii [5]): 15
EC50 (Toxoplasma gondii [6]): 3300 nM
IC50 [3]: 2.3 nM
t1/2 (Liver [7]): 11 min
t1/2 (Liver [8]): 7 min
IC50 [2]: > 5000 nM

C[C@@H](Oc1cccc2ccccc12)C(=O)Nc1ccc2oc(-c3ccncc3)nc2c1
IC50 [1]: 400 nM
IC50 [3]: 380 nM
IC50 [2]: > 5000 nM

CC(Oc1ccccc1)C(=O)Nc1ccc2oc(-c3ccncc3)nc2c1 (stereo not given)
IC50 [1]: 40 nM
EC50 (Toxoplasma gondii [4]): 4000 nM
Ratio EC50 (Toxoplasma gondii [5]): 2
EC50 (Toxoplasma gondii [6]): 7000 nM
IC50 [3]: 50 nM
IC50 [2]: > 5000 nM

CC(NC(=O)c1ccc2oc(-c3ccncc3)nc2c1)c1ccccc1 (stereo not given)
IC50 [1]: > 5000 nM
IC50 [2]: > 5000 nM

CC(Oc1cccc(Cl)c1)C(=O)Nc1ccc2oc(-c3ccncc3)nc2c1 (stereo not given)
IC50 [1]: 20 nM
EC50 (Toxoplasma gondii [4]): 500 nM
Ratio EC50 (Toxoplasma gondii [5]): 2
EC50 (Toxoplasma gondii [6]): 1100 nM
IC50 [3]: 32 nM
IC50 [2]: > 5000 nM

CC(Cc1ccccc1)C(=O)Nc1ccc2oc(-c3ccncc3)nc2c1 (stereo not given)
IC50 [1]: > 5000 nM
IC50 [2]: > 5000 nM

CC(C(=O)Nc1ccc2oc(-c3ccncc3)nc2c1)c1ccccc1 (stereo not given)
IC50 [1]: 120 nM
EC50 (Toxoplasma gondii [4]): 2500 nM
EC50 (Toxoplasma gondii [6]): 5000 nM
IC50 [3]: 130 nM
IC50 [2]: > 5000 nM

C[C@H](Oc1cccc([N+](=O)[O-])c1Cl)C(=O)Nc1ccc2oc(-c3ccncc3)nc2c1
IC50 [1]: 2.3 nM
CC50 at 72 h [9]: > 50000 nM
CC50 at 72 h [10]: > 50000 nM
EC50 (Toxoplasma gondii [4]): 190 nM
CC50 at 72 h [11]: > 50000 nM
IC50 [3]: 6 nM
CC50 at 72 h [12]: > 50000 nM
IC50 [2]: > 5000 nM

C[C@H](Oc1cccc(Cl)c1Cl)C(=O)Nc1ccc2oc(-c3ccncc3)nc2c1
IC50 [1]: 1.2 nM
EC50 (Toxoplasma gondii [4]): 300 nM
Ratio EC50 (Toxoplasma gondii [5]): 16
EC50 (Toxoplasma gondii [6]): 5000 nM
IC50 [3]: 3.5 nM
t1/2 (Liver [7]): 12 min
t1/2 (Liver [8]): 9 min
IC50 [2]: > 5000 nM

C[C@H](Oc1cccc(Cl)c1Cl)C(=O)Nc1cccc(NC(=O)c2ccncc2)c1
IC50 [1]: > 5000 nM
IC50 [2]: > 5000 nM

CC(Oc1c(Cl)cccc1Cl)C(=O)Nc1ccc2oc(-c3ccncc3)nc2c1 (stereo not given)
IC50 [1]: > 5000 nM
IC50 [2]: > 5000 nM

C[C@H](Nc1cccc2ccccc12)C(=O)Nc1ccc2oc(-c3ccncc3)nc2c1
IC50 [1]: 14 nM
t1/2 (Liver [7]): 27 min
t1/2 (Liver [8]): 18 min
IC50 [2]: > 5000 nM

CC(Oc1ccccc1)C(=O)Nc1ccc2nc(-c3ccncc3)[nH]c2c1 (stereo not given)
IC50 [1]: > 5000 nM
EC50 (Toxoplasma gondii [4]): 9000 nM
Ratio EC50 (Toxoplasma gondii [5]): 1
EC50 (Toxoplasma gondii [6]): 9000 nM
IC50 [2]: > 5000 nM

CC(Oc1ccccc1)c1cn(-c2ccc3oc(-c4cncs4)nc3c2)nn1 (stereo not given)
IC50 [1]: > 5000 nM
IC50 [2]: > 5000 nM

CC(Oc1ccc(Cl)cc1Cl)C(=O)Nc1ccc2oc(-c3cccnc3)nc2c1 (stereo not given)
IC50 [1]: 150 nM
IC50 [3]: 600 nM
IC50 [2]: > 5000 nM

CC(Oc1ccc(Cl)c2ccccc12)C(=O)Nc1ccc2oc(-c3ccncc3)nc2c1 (stereo not given)
IC50 [1]: 27 nM
IC50 [3]: 53 nM
IC50 [2]: > 5000 nM

O=C(COc1ccc(Cl)cc1Cl)Nc1ccc2oc(-c3ccncc3)nc2c1
IC50 [1]: > 5000 nM
IC50 [2]: > 5000 nM

CC(Oc1ccc(Cl)c2ccccc12)C(=O)Nc1ccc2oc(-c3cncs3)nc2c1 (stereo not given)
IC50 [1]: 28 nM
EC50 (Toxoplasma gondii [4]): 2000 nM
Ratio EC50 (Toxoplasma gondii [5]): 3
EC50 (Toxoplasma gondii [6]): 5000 nM
IC50 [3]: 70 nM
IC50 [2]: > 5000 nM

C[C@H](Oc1cccc2ccccc12)C(=O)N(C)c1ccc2oc(-c3cncs3)nc2c1
IC50 [1]: > 5000 nM
IC50 [2]: > 5000 nM

C[C@H](Oc1cccc2ccccc12)C(=O)Nc1ccc2oc(-c3ccncc3)nc2c1
EC50 (Toxoplasma gondii [4]): 400 nM
Ratio EC50 (Toxoplasma gondii [5]): 5
EC50 (Toxoplasma gondii [6]): 2200 nM
IC50 [3]: 8 nM
t1/2 (Liver [8]): 30 min
IC50 [2]: > 5000 nM
